In paper PMC8085964 (Pharmacology Research & Perspectives, 2021):
Entries after “also recorded” stand apart in the source; their conditions may differ.

How the values were obtained:
[1] = Effect of efavirenz on R‐ and S‐PZQ pharmacokinetics; format: in vivo, healthy male participants (human); settings: for AUCt0‐tlast, Geo Mean / C max, Geo Mean / Clearance/F, Geo Mean / Elimination rate constant, Geo Mean / Half‐Life, Geo Mean / T max, Geo Mean / V d/F, Geo Mean / AUCinf, Geo Mean: plasma
[2] = Clinical safety assessments; format: in vivo, healthy male participants (human); settings: for tolerability: healthy participants, result in words
Outline: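 Healthy young males (18–40 y, BMI 18–35) got a single oral test compound dose of 40 mg/kg by weight, then a 400 mg/day antiretroviral for 13 days under daily directly observed treatment. They stayed inpatient ≥24 h before and after dosing (days 1–3, 15–17). Vital signs were checked and adverse events or symptoms monitored. Examination, biochemistry, haematology, urinalysis and ECG were done at screening.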

[3] = should be maintained for at least 4 h for efficacy; cited from earlier work
[4] = patients pre‐exposed to rifampicin; cited from earlier work
[5] = Effect of ritonavir on R‐ and S‐PZQ pharmacokinetics; format: in vivo, healthy male participants (human); settings: for AUCt0‐tlast, Geo Mean / C max, Geo Mean / Elimination rate constant, Geo Mean / Half‐Life, Geo Mean / T max, Geo Mean / V d/F, Geo Mean / AUCinf, Geo Mean / Clearance/F, Geo Mean: plasma; for effect of ritonavir on pharmacokinetics: result in words
[6] = PZQ + Efavirenz (treatment): 40 mg/kg racemic PZQ after 400 mg efavirenz/day
[7] = PZQ alone (reference), single oral 40 mg/kg racemic PZQ, efavirenz arm
[8] = PZQ + Ritonavir (treatment): 40 mg/kg racemic PZQ after 100 mg ritonavir/day for 14 days
[9] = PZQ + Ritonavir (treatment): 40 mg/kg racemic PZQ after 100 mg ritonavir/day for 14 days, 40 mg/kg
[10] = PZQ alone (reference), single oral 40 mg/kg racemic PZQ, ritonavir arm
[11] = PZQ alone (reference), single oral 40 mg/kg racemic PZQ, ritonavir arm, 40 mg/kg

O=C(C1CCCCC1)N1CC(=O)N2CCc3ccccc3C2C1 (stereo not shown) [PZQ, praziquantel]
attainment of the MEC (1 µg/mL for at least 4 h) ([1]; PZQ with efavirenz, result in words): all participants failed to attain the MEC for more than the minimum 4 h | tolerability [2]: generally well tolerated | minimum effective concentration (MEC) [3]: 1 µg/mL | participants without detectable levels [4]: 7 out of 10

O=C(C1CCCCC1)N1CC(=O)N2CCc3ccccc3[C@@H]2C1 [R‐Praziquantel]
AUCt0‐tlast, Geo Mean [1, 6]: 248.02 ng·h/mL | C max, Geo Mean [1, 6]: 104.32 ng/mL | Clearance/F, Geo Mean [1, 6]: 8449.32 L/h | Elimination rate constant, Geo Mean [1, 6]: 0.25 h⁻¹ | Half‐Life, Geo Mean [1, 6]: 2.76 h | T max, Geo Mean [1, 6]: 1.64 h | V d/F, Geo Mean [1, 6]: 33637.78 L | AUCinf, Geo Mean ([1]; PZQ + Efavirenz (treatment): 40 mg/kg racemic PZQ after 400 mg efavirenz/day, 40 mg/kg): 281.43 ng·h/mL | AUCinf, Difference observed ([1]; PZQ + efavirenz vs PZQ alone): −74.36% | AUCinf, Treatment/reference GMR ([1]; PZQ + efavirenz vs PZQ alone): 23.20% | AUCt0‐tlast, Difference observed ([1]; PZQ + efavirenz vs PZQ alone): −76.90% | AUCt0‐tlast, Treatment/reference GMR ([1]; PZQ + efavirenz vs PZQ alone): 21.75% | C max, Difference observed ([1]; PZQ + efavirenz vs PZQ alone): −82.52% | C max, Treatment/reference GMR ([1]; PZQ + efavirenz vs PZQ alone): 21.21% | Clearance/F, Difference observed ([1]; PZQ + efavirenz vs PZQ alone): 546.74% | Elimination rate constant, Difference observed ([1]; PZQ + efavirenz vs PZQ alone): 3.45% | Half‐Life, Difference observed ([1]; PZQ + efavirenz vs PZQ alone): 17.63% | T max, Difference observed ([1]; PZQ + efavirenz vs PZQ alone): −18.22% | V d/F, Difference observed ([1]; PZQ + efavirenz vs PZQ alone): 280.92% | reduction in AUCinf (exposure) by efavirenz ([1]; PZQ + efavirenz vs PZQ alone): 4 fold | AUCinf, Geo Mean [1, 7]: 1213.15 ng·h/mL | AUCt0‐tlast, Geo Mean [1, 7]: 1140.41 ng·h/mL | C max, Geo Mean [1, 7]: 491.78 ng/mL | Clearance/F, Geo Mean [1, 7]: 1960.10 L/h | Elimination rate constant, Geo Mean [1, 7]: 0.26 h⁻¹ | Half‐Life, Geo Mean [1, 7]: 2.66 h | T max, Geo Mean [1, 7]: 1.88 h | V d/F, Geo Mean [1, 7]: 7507.98 L | change in the T max when co‐administered with efavirenz ([1]; result in words): no change | AUCt0‐tlast, Geo Mean [5, 8]: 950.73 ng·h/mL | C max, Geo Mean [5, 8]: 354.34 ng/mL | Elimination rate constant, Geo Mean [5, 8]: 0.26 h⁻¹ | Half‐Life, Geo Mean [5, 8]: 2.71 h | T max, Geo Mean [5, 8]: 1.53 h | V d/F, Geo Mean [5, 8]: 8772.21 L | AUCinf, Geo Mean [5, 9]: 1057.66 ng·h/mL | Clearance/F, Geo Mean [5, 9]: 2241.23 L/h | AUCinf, Difference observed ([5]; PZQ + ritonavir vs PZQ alone): 17.62% | AUCinf, Treatment/reference GMR ([5]; PZQ + ritonavir vs PZQ alone): 104.41% | AUCt0‐tlast, Difference observed ([5]; PZQ + ritonavir vs PZQ alone): 22.8% | AUCt0‐tlast, Treatment/reference GMR ([5]; PZQ + ritonavir vs PZQ alone): 107.06% | C max, Difference observed ([5]; PZQ + ritonavir vs PZQ alone): 13.70% | C max, Treatment/reference GMR ([5]; PZQ + ritonavir vs PZQ alone): 114.88% | Clearance/F, Difference observed ([5]; PZQ + ritonavir vs PZQ alone): 4.36% | Elimination rate constant, Difference observed ([5]; PZQ + ritonavir vs PZQ alone): 26.08% | Half‐Life, Difference observed ([5]; PZQ + ritonavir vs PZQ alone): −28.64% | T max, Difference observed ([5]; PZQ + ritonavir vs PZQ alone): −15.46% | V d/F, Difference observed ([5]; PZQ + ritonavir vs PZQ alone): −15.74% | effect of ritonavir on pharmacokinetics ([5]; PZQ + ritonavir vs PZQ alone, listed as R‐PZQ): no significant effect; also recorded: did not have a significant inhibitory effect | AUCt0‐tlast, Geo Mean [5, 10]: 888.02 ng·h/mL | C max, Geo Mean [5, 10]: 308.44 ng/mL | Elimination rate constant, Geo Mean [5, 10]: 0.19 h⁻¹ | Half‐Life, Geo Mean [5, 10]: 3.57 h | T max, Geo Mean [5, 10]: 1.69 h | V d/F, Geo Mean [5, 10]: 12034.61 L | AUCinf, Geo Mean [5, 11]: 1012.96 ng·h/mL | Clearance/F, Geo Mean [5, 11]: 2340.12 L/h

O=C(C1CCCCC1)N1CC(=O)N2CCc3ccccc3[C@H]2C1 [S‐Praziquantel]
AUCinf, Geo Mean [1, 6]: 871.84 ng·h/mL | AUCt0‐tlast, Geo Mean [1, 6]: 826.17 ng·h/mL | C max, Geo Mean [1, 6]: 329.98 ng/mL | Clearance/F, Geo Mean [1, 6]: 2727.44 L/h | Elimination rate constant, Geo Mean [1, 6]: 0.35 h⁻¹ | Half‐Life, Geo Mean [1, 6]: 2.00 h | T max, Geo Mean [1, 6]: 1.81 h | V d/F, Geo Mean [1, 6]: 7887.36 L | AUCinf, Difference observed ([1]; PZQ + efavirenz vs PZQ alone): −75.26% | AUCt0‐tlast, Difference observed ([1]; PZQ + efavirenz vs PZQ alone): −75.16% | AUCt0‐tlast, Treatment/reference GMR ([1]; PZQ + efavirenz vs PZQ alone): 15.26% | C max, Difference observed ([1]; PZQ + efavirenz vs PZQ alone): −76.85% | Clearance/F, Difference observed ([1]; PZQ + efavirenz vs PZQ alone): 950.27% | Elimination rate constant, Difference observed ([1]; PZQ + efavirenz vs PZQ alone): 11.76% | Half‐Life, Difference observed ([1]; PZQ + efavirenz vs PZQ alone): −15.83% | T max, Difference observed ([1]; PZQ + efavirenz vs PZQ alone): −25.48% | V d/F, Difference observed ([1]; PZQ + efavirenz vs PZQ alone): 757.72% | AUCt0‐tlast, Geo Mean [1, 7]: 5413.80 ng·h/mL | C max, Geo Mean [1, 7]: 1991.32 ng/mL | Clearance/F, Geo Mean [1, 7]: 419.40 L/h | Elimination rate constant, Geo Mean [1, 7]: 0.31 h⁻¹ | Half‐Life, Geo Mean [1, 7]: 2.27 h | T max, Geo Mean [1, 7]: 2.42 h | V d/F, Geo Mean [1, 7]: 1373.82 L | AUCinf, Geo Mean ([1]; PZQ alone (reference), single oral 40 mg/kg racemic PZQ, efavirenz arm, 40 mg/kg): 5669.77 ng·h/mL | AUCinf, Geo Mean [5, 8]: 7291.05 ng·h/mL | AUCt0‐tlast, Geo Mean [5, 8]: 7083.71 ng·h/mL | Clearance/F, Geo Mean [5, 8]: 325.12 L/h | Elimination rate constant, Geo Mean [5, 8]: 0.38 h⁻¹ | Half‐Life, Geo Mean [5, 8]: 1.81 h | T max, Geo Mean [5, 8]: 1.60 h | V d/F, Geo Mean [5, 8]: 847.06 L | C max, Geo Mean [5, 9]: 2336.96 ng/mL | AUCinf, Difference observed ([5]; PZQ + ritonavir vs PZQ alone): 69.84% | AUCinf, Treatment/reference GMR ([5]; PZQ + ritonavir vs PZQ alone): 175.49% | AUCt0‐tlast, Difference observed ([5]; PZQ + ritonavir vs PZQ alone): 71.88% | AUCt0‐tlast, Treatment/reference GMR ([5]; PZQ + ritonavir vs PZQ alone): 178.30% | C max, Difference observed ([5]; PZQ + ritonavir vs PZQ alone): 88.41% | Clearance/F, Difference observed ([5]; PZQ + ritonavir vs PZQ alone): −44.37% | Elimination rate constant, Difference observed ([5]; PZQ + ritonavir vs PZQ alone): 34.38% | Half‐Life, Difference observed ([5]; PZQ + ritonavir vs PZQ alone): −19.25% | T max, Difference observed ([5]; PZQ + ritonavir vs PZQ alone): −24.58% | V d/F, Difference observed ([5]; PZQ + ritonavir vs PZQ alone): −55.79% | effect of ritonavir on pharmacokinetics ([5]; PZQ + ritonavir vs PZQ alone): significant effect | AUCinf, Geo Mean [5, 10]: 4154.79 ng·h/mL | AUCt0‐tlast, Geo Mean [5, 10]: 3972.89 ng·h/mL | Clearance/F, Geo Mean [5, 10]: 570.54 L/h | Elimination rate constant, Geo Mean [5, 10]: 0.31 h⁻¹ | Half‐Life, Geo Mean [5, 10]: 2.25 h | T max, Geo Mean [5, 10]: 2.20 h | V d/F, Geo Mean [5, 10]: 1847.59 L | C max, Geo Mean [5, 11]: 1174.93 ng/mL

O=C1Nc2ccc(Cl)cc2[C@@](C#CC2CC2)(C(F)(F)F)O1 [efavirenz]
participants with mild dizziness ([2]; efavirenz group, symptoms disappearing by day 5): 33%

CC(C)c1nc(CN(C)C(=O)N[C@H](C(=O)N[C@@H](Cc2ccccc2)C[C@H](O)[C@H](Cc2ccccc2)NC(=O)OCc2cncs2)C(C)C)cs1 [ritonavir]
tolerability [2]: generally well tolerated
